Columns and labels:
MAP kinase p38 = MAP kinase p38 (Mus musculus, UniProt P47811+O08911+Q9WUI1+Q9Z1B7); test: Inhibition of murine Mitogen-activated protein kinase p38; format: protein assay
Method in brief: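 Mouse p38 enzyme, 40 ng/well, run for 1 h at room temperature. ATF-2 (50 µg/mL) coated on plates as substrate. Buffer: 25 mM Hepes pH 7.7, 25 mM MgCl2, 2 mM DTT, 1 mM sodium orthovanadate, 100 µM ATP. Phospho-ATF-2 detected with a rabbit phospho-specific antibody, then a europium-labelled anti-rabbit secondary, read by DELFIA fluorescence. Mean ± SEM, n = 3.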

Rattus norvegicus [1] = organism: Rattus norvegicus; test: PK study was carried to determine AUC (area under curve) value in rat; format: ADME, organism-based; set-up: concentration or dose not given beside the values; details: in vivo
Method in brief: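 Three rats dosed at 1 mg/kg, either orally as a methylcellulose suspension or iv as a solution in N-methylpyrrolidone. Blood sampled at intervals over 24 h and assayed for compound. Results averaged, n = 3.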

[2] = biological target: T1, Tumor necrosis factor (Mus musculus) (UniProt P06804); test: Effective dose against LPS-stimulated Tumor necrosis factor, alpha release in mice dosed orally, 30 min prior to LPS challenge (0.1 mg/kg, ip); format: functional, organism-based
T1 sequence (whole entry): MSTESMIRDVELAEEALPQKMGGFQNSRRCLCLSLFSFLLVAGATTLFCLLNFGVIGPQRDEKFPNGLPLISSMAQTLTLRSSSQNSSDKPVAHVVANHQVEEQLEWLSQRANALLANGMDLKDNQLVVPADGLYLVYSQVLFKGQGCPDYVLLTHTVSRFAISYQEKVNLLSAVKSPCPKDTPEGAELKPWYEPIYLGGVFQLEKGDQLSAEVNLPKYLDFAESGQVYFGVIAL
Method in brief: (§1)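 Balb/c mice dosed orally 30 min before ip LPS (0.1 mg/kg). Serum TNFα measured 90 min after LPS. Means, n = 3.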

[3] = PK study was carried to determine the relative absorption ranking in rat.; format: ADME, organism-based; details: plasma, read-out: Cp max
[4] = biological target: T1, Tumor necrosis factor (Mus musculus); test: Effective dose against LPS-stimulated Tumor necrosis factor, alpha release in mice dosed orally, 30 min prior to LPS challenge (0.1 mg/kg, ip); value ranges from 3-10; format: functional, organism-based; method in brief: as §1
Rattus norvegicus [5] = test: Effective dose for suppressing paw swelling in an in vivo SCW (streptococcal cell wall) induced arthritis model in Lewis rat; value ranges from 10-30; format: functional

SMILES | IC50 (MAP kinase p38) [nM] | AUC (Rattus norvegicus [1]) [ng·h/mL] | ED50 [2] [mg/kg] | Cmax [3] [ng/mL] | ED50 [4] [mg/kg] | ED50 (Rattus norvegicus [5]) [mg/kg]
CCCNC(=O)[C@]1(C)CO[C@@H](c2nc(-c3ccc(F)cc3)c(-c3ccnc(NCCCOC)n3)[nH]2)OC1 | 6 | 738 | 6 | 270 |  | 
COCCCNc1nccc(-c2[nH]c([C@H]3OC[C@@](C)(C(=O)NCCOC)CO3)nc2-c2ccc(F)cc2)n1 | 127 | 138 | 5 | 89 |  | 
C[C@]1(C(=O)N2CCOCC2)CO[C@H](c2nc(-c3ccc(F)cc3)c(-c3ccncc3)[nH]2)OC1 [listing 1 of 2 here] |  |  |  |  | 10 | 
C[C@]1(C(=O)NC2CC2)CO[C@H](c2nc(-c3ccc(F)cc3)c(-c3ccnc(NCC4CC4)n3)[nH]2)OC1 | 5 | 288 | 5 | 91 |  | 
CN1CCN(C(=O)[C@]2(C)CO[C@@H](c3nc(-c4ccc(F)cc4)c(-c4ccnc(NCC5CC5)n4)[nH]3)OC2)CC1 | 4 | 541 | 10 | 221 |  | 30
COCCNc1nccc(-c2[nH]c([C@H]3OC[C@@](C)(C(=O)NCC4CC4)CO3)nc2-c2ccc(F)cc2)n1 | 47 | 121 | 3 | 62 |  | 
CS(=O)(=O)O.C[C@]1(C(=O)N2CCOCC2)CO[C@H](c2nc(-c3ccc(F)cc3)c(-c3ccncc3)[nH]2)OC1 | 110 | 628 |  | 277 |  | 
C=CCNc1nccc(-c2[nH]c([C@H]3OC[C@@](C)(C(=O)NCCOC)CO3)nc2-c2ccc(F)cc2)n1 | 62 | 169 | 0.2 | 95 |  | 
CCCNC(=O)[C@]1(C)CO[C@@H](c2nc(-c3ccc(F)cc3)c(-c3ccnc(NCc4ccco4)n3)[nH]2)OC1 | 6 | 257 |  | 39 |  | 
CN(C)C(=O)[C@]1(C)CO[C@@H](c2nc(-c3ccc(F)cc3)c(-c3ccnc(NCc4ccccn4)n3)[nH]2)OC1 | 4 | 529 | 8 | 110 |  | 
C[C@]1(C(=O)N2CCOCC2)CO[C@H](c2nc(-c3ccc(F)cc3)c(-c3ccncc3)[nH]2)OC1 [listing 2 of 2 here] |  | 247 |  | 60 |  | 
CC(C)NC(=O)[C@]1(C)CO[C@@H](c2nc(-c3ccc(F)cc3)c(-c3ccnc(NCC4CC4)n3)[nH]2)OC1 | 12 | 412 | 0.7 | 141 |  | 
CN(C)C(=O)[C@]1(C)CO[C@@H](c2nc(-c3ccc(F)cc3)c(-c3ccnc(NCC4CC4)n3)[nH]2)OC1 | 6 | 276 | 9 | 29 |  | 

Source: ChEMBL document CHEMBL1135434, “An algorithm-directed two-component library synthesized via solid-phase methodology yielding potent and orally bioavailable p38 MAP kinase inhibitors” (J Med Chem, 2002)
